Most compounds without a hit are left out; they make up all but 1.2% or so of the library.
APOBEC3A inh: APOBEC3A ssDNA deaminase inhibitors, primary screen, selectivity assay for APOBEC3G inhibitor project, biochemical, FAM/TAMRA oligo cleavage fluorescence. DNA dC->dU-editing enzyme APOBEC-3A (Homo sapiens), P31941. recombinant A3A, FAM/TAMRA ssDNA deamination fluorescence. inhibition, % at 20 µM. 0.41% of 330,000 active;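 active = at least 40% inhibition at 20 µM here, with at most 30% in a related deaminase screen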
Target sequence (P31941 whole entry, looked up): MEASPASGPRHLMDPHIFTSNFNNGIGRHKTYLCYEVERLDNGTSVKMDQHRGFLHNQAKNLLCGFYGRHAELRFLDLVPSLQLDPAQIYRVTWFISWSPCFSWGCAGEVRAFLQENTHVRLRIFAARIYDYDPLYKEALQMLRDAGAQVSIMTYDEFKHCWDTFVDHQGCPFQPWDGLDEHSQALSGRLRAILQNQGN
ABHD5-PLIN5 inh: ABHD5-PLIN5 interaction inhibitors, primary screen, cell lysate, split luciferase complementation, luminescence. AID 602281, 2012. 0.78% of 360,000 active. Perilipin-5 (Homo sapiens) + 1-acylglycerol-3-phosphate O-acyltransferase ABHD5 (Homo …. inhibition, % at 4 µM. Split G. princeps luciferase complementation, 4 h;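 active = inhibition above the mean inhibition across every tested compound plus 3 SD, cut at about 22% in these data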
APOBEC3G inh: APOBEC3G DNA deaminase inhibitors, primary screen, biochemical, fluorescence, single-stranded DNA substrate, uHTS; 0.28% of 330,000 active; AID 493012, 2011; inhibition, % at 20 µM; recombinant A3G, ssDNA deamination FAM/TAMRA fluorescence; DNA dC->dU-editing enzyme APOBEC-3G (Homo sapiens), Q9HC16;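 active = inhibition of at least 40% at 20 µM, with no more than 30% in the related APOBEC3A deaminase screen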
Target sequence (Q9HC16 whole entry, looked up): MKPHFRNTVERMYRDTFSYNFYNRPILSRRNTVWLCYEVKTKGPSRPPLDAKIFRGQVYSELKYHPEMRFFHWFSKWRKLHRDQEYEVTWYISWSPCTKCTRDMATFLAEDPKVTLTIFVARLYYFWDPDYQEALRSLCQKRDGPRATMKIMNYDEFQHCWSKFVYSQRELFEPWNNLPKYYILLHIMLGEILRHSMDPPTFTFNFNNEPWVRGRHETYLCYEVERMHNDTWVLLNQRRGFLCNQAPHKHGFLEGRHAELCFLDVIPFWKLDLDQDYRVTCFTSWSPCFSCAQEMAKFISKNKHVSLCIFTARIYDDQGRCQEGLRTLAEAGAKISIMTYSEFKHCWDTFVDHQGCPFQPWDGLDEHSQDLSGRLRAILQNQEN
FN deposit inh: inhibitors of fibronectin matrix deposition, primary screen, AH1F cells, Alexa488-fibronectin fluorescence, plate reader; AH1F fibroblasts, overnight; inhibition, % at 12.6 µM; 0.086% of 350,000 active;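 active = mean inhibition across replicates of 30% or more, regardless of how many single replicates reach that level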
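Measured by – fluorescence 485/525 nm · System – AH1F fibroblast monolayer, labelled fibronectin deposition · Amount – 10000 cells per well · Buffer or medium – serum-reduced DMEM (2% serum) · Doses – single dose, pinned · Also added – fluorescent fibronectin at 24 nM final · Schedule – 1 h cell attachment, overnight exposure to compound and label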
ABHD5 PLIN5 conf: ABHD5-PLIN5 interaction inhibitors, confirmation, biochemical, luminescence; shares compounds with ABHD5-PLIN5 inh; inhibition, % at 4 µM; 67% of 2,200 active; AID 651612, 2012; in the data active = inhibition above about 23%
HNF4 split-luc: HNF4 dimerization inhibitors, counter-screen for ABHD5-PLIN5 interaction inhibitor project, biochemical, split-luciferase complementation, luminescence | inhibition, % at 4 µM | shares compounds with ABHD5-PLIN5 inh | 77% of 2,200 active | AID 651674, 2012;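 active = mean inhibition across replicate wells exceeding the computed hit threshold, cut at about 13% in these data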;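 also: light from luciferase halves that rejoin when HNF4 fusion proteins dimerize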
Numbers stand for hits; i = inactive; nt = no result given; ! = not confirmed by another sample.

SMILES | APOBEC3A inh | ABHD5-PLIN5 inh | APOBEC3G inh | FN deposit inh | ABHD5 PLIN5 conf | HNF4 split-luc
COc1cccc(-c2sc3ccccc3c2-c2ccc(OCCN3CCCCC3)cc2)c1 | i | 29.0 | i | nt | i | i
CCCCCNC(=O)C(c1ccc(OC)cc1)n1c(=O)c(-c2ccco2)nc2ccccc21 (configuration not stated) | nt | 70.9 | nt | i | 96.2 | 62.1
Cc1nc(CNC(=O)CC2C(=O)NCCN2Cc2ccoc2)nc2c1CCCC2 (configuration not stated) | i | 34.2 | i | i | 44.8 | 33.7
O=C1C[C@H](c2ccccc2)C(=O)N[C@@H](c2ccc(F)cc2)C/C=C\CCN1 | nt | nt | nt | i | nt | nt
COc1ccc(OC(=O)c2cnc3n(c2=O)CCS3)cc1 | i | 40.8 | i | i | i | i
O=C(NCc1ccccc1)C(C1CC1)n1c(=O)c(-c2ccco2)nc2ccccc21 (configuration not stated) | nt | 38 | nt | i | 37 | 13
CCOC(=O)/C=C/S(=O)(=O)c1ccc(NC(C)=O)cc1 | i | 77.4 | i | i | 78.2 | 108.8
O=C(Nc1ccc(Cl)c(Cl)c1)N[C@H]1CC[C@H](CCn2cc(C3CCCC3)nn2)O[C@H]1CO | nt | nt | nt | i | nt | nt
CCCN1C(=O)S/C(=C\c2ccc(N3CCOCC3)o2)C1=O | i | 74.5 | i | nt | 53.9 | 108.7
C/C(=N/Nc1ccccc1C(=O)O)c1cccs1 | i | i | i | i | nt | nt
CC(C)(C)NC(=O)C(c1ccccc1F)n1c(=O)c(-c2ccco2)nc2ccccc21 (configuration not stated) | nt | 54.1 | nt | i | 91.0 | 36.5
CCOc1cc(/C=C2\COc3ccccc3C2=O)cc(Br)c1OCC(=O)N(C)C | i | 77 | i | i | 86 | 94
Cc1ccc(Cc2c(-c3ccco3)nc3ccc(C)cn23)cc1 | nt | 37.2 | nt | i | i | 34.2
O=C(Nc1ccccc1F)N1CC(=O)N2[C@H](CO)[C@H](c3ccc(C#CC4CCCC4)cc3)[C@@H]2C1 | nt | nt | nt | i | nt | nt
COc1ccc(OC)c(NC(=O)c2cnc3n(c2=O)CCS3)c1 | i | i | i | i | nt | nt
O=C(Cc1ccc(Cl)cc1)Nc1cccc(S(=O)(=O)Nc2ccccc2F)c1 | i | i | i | i | nt | nt
O=C(Nc1ccc2c(c1)OCCO2)c1cc(F)c(F)cc1Cl | i | 24 | i | i | i | i
COC(C/C=C/C(=O)COCc1ccccc1)OC | i | 24 | i | i | 46 | 43
O=C(C[C@H]1C[C@H](C(=O)N2CCCCC2)[C@@]2(CCc3ccccc3)c3[nH]c4ccc(Cl)cc4c3CCN2C1=O)NCCc1ccccn1 | i | i | i | nt | nt | nt
CCc1ccc(NC(=O)c2nc(S(=O)(=O)Cc3ccccc3)ncc2Cl)cc1 | i | 77.4 | i | 50.8 | 89.4 | 89.3
CC(C)NC(=O)N(C)C[C@@H]1Oc2ccc(NS(C)(=O)=O)cc2CC(=O)N(C)C[C@@H]1C | nt | nt | nt | i | nt | nt
C[C@@H]1CN([C@H](C)CO)C(=O)CCCn2cc(nn2)CO[C@H]1CN(C)Cc1ccccc1C(=O)O | nt | nt | nt | i | nt | nt
CCCC(=O)Nc1ccc2c(c1)C(=O)N(C)[C@H]1CC[C@H](CC(=O)Nc3ccccc3F)O[C@@H]1CO2 | nt | nt | nt | i | nt | nt
CC(C)C(C)NC(=O)CSc1nc2scc(-c3ccco3)c2c(=O)n1-c1ccccc1 (configuration not stated) | i | 38 | i | nt | i | 15
Cc1ccc(S(=O)(=O)NC2CCCCC2)cc1C(=O)N1CCC(C(N)=O)CC1 | i | 36 | i | i | i | i
SMILES | APOBEC3A inh | ABHD5-PLIN5 inh | APOBEC3G inh | FN deposit inh | ABHD5 PLIN5 conf | HNF4 split-luc
CO[C@@H](CN(C)C(=O)c1cnccn1)[C@@H](C)CN([C@@H](C)CO)S(=O)(=O)c1ccc(C)cc1 | nt | nt | nt | i | nt | nt
O=C(NCc1ccco1)c1cccc2c1C(=O)c1ccc(N3CCCC3)cc1S2(=O)=O | i | 25.8 | i | i | 32.9 | 73.5
O=C(c1ccc(Br)cc1)C(CN1CCOCC1)c1ccccc1 (configuration not stated) | i | 29.1 | i | 34.2 | 51.9 | 93.7
CC(C)NC(=O)Nc1ccc2c(c1)C(=O)N([C@H](C)CO)C[C@H](C)[C@@H](CN(C)S(=O)(=O)c1cccs1)OCCCC[C@H](C)O2 | nt | nt | nt | i | nt | nt
Cc1ccc2c(C)nc(Nc3nc(CSc4nnc(C)s4)cc(=O)[nH]3)nc2c1 | i | i | i | i | nt | nt
N#Cc1ccc(/C=C/C(=O)c2ccccc2)cc1 | i | 82.6 | i | i | 100.2 | 105.3
C[C@H]1CN([C@@H](C)CO)C(=O)Cc2cc(N(C)C)ccc2O[C@@H]1CN(C)C(=O)Nc1ccc(C(F)(F)F)cc1 | nt | nt | nt | i | nt | nt
CCS(=O)(=O)N[C@@H]1C=C[C@H](CC(=O)NCc2ccccn2)O[C@@H]1CO | nt | nt | nt | i | nt | nt
COc1ccc(C)c2sc(N(CCCN(C)C)C(=O)c3ccc4c(c3)OCCO4)nc12 | i | 23.4 | i | i | i | i
COC(C[C@@H]1O[C@H]1C(=O)COCc1ccccc1)OC | i | 31 | i | i | i | i
CCOC(=O)C1=C(C)NC(C)=C(C(=O)OCC)C1C(=O)OCC(=O)N(C)C1CCS(=O)(=O)C1 (configuration not stated) | i | 96.0 | i | i | i | i
COc1ccc(NC(=O)c2cc(NC(=O)C3CCCCC3C(=O)O)ccc2N2CCOCC2)cc1 (configuration not stated) | i | 24.5 | i | i | i | i
CN(C)CC(C(=O)c1ccccc1)c1ccccc1 (configuration not stated) | i | 31.4 | i | nt | i | 100.1
CCc1ccc(/C=C/C(=O)c2c(C)cc(C)[nH]c2=O)cc1 | i | 29.1 | i | nt | 47.8 | 29.1
CC(C)Nc1nc(NC(C)C)nc(Nn2cnnc2)n1 | i | i | i | i | nt | nt
COc1cccc(C(=O)Nc2ccc3c(c2)C(=O)N(C)C[C@H](OC)[C@@H](C)CN(C(C)=O)[C@H](C)CO3)c1 | nt | nt | nt | i | nt | nt
Cc1cc(O)c(C(=O)/C=C/c2cccc([N+](=O)[O-])c2)c(=O)o1 | i | i | i | i | nt | nt
Cc1cc(C)c(C(CC(=O)c2cccs2)C(C#N)C#N)c(C)c1 (configuration not stated) | i | 24.0 | i | i | 64.1 | 40.8
CNC[C@H]1Oc2ccc(NC(=O)CCN3CCOCC3)cc2CC(=O)N([C@@H](C)CO)C[C@@H]1C | nt | nt | nt | i | nt | nt
C[C@H]1CN([C@@H](C)CO)C(=O)c2ccccc2-c2ccccc2CO[C@@H]1CN(C)S(=O)(=O)c1ccccc1 | nt | nt | nt | i | nt | nt
O=[N+]([O-])c1c(Nc2ccccc2O)ccc2nonc12 | i | i | i | i | nt | nt
O=C(/C=C/c1ccccc1)c1ccccc1 | i | 35.0 | i | i | 82.0 | 75.7
Cc1ccc[n+](CC(=O)c2ccc(NC(=O)c3ccccc3)cc2)c1 | i | i | i | i | nt | nt
Cc1ccc(NC(=O)CSc2nnc(-c3ccco3)c(-c3ccco3)n2)cc1 | i | 27 | i | i | 94 | 65
